Hck Nef HTS: inhibitors of Nef-activated human Hck kinase, primary screen, biochemical, Z-Lyte FRET, 384-well, Hck-YEEI; Recombinant Hck-YEEI plus Nef, Z-Lyte FRET kinase assay; inhibition, % at 20 µM; actives 0.68% (n = 220,000); Tyrosine-protein kinase HCK (Homo sapiens), P08631;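 active means Hck-Nef kinase inhibition above about 50%, limit read from the data; inactive means inhibition below that limit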
M18AAP inhibitor: PfM18AAP inhibitors, malaria aminopeptidase, primary screen, biochemical, QFRET, recombinant enzyme | inhibition, % at 7.35 µM | actives 1.2% (n = 290,000) | H-Glu-NHMec fluorogenic cleavage | M18 aspartyl aminopeptidase (Plasmodium falciparum 3D7);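 active means inhibition above the campaign mean inhibition over all tested compounds plus 3 SD, cut at about 28% in these data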
RBBP9 inhibitor: human RBBP9 inhibitors, primary screen, biochemical, fluorescence polarization, FP-Rh probe, HTS; Serine hydrolase RBBP9 (Homo sapiens), O75884; recombinant RBBP9; inhibition, % at 7.94 µM; actives 0.2% (n = 220,000);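 active means inhibition above the campaign mean of all tested compounds plus 3 SD, cut at about 14% in these data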
Target sequence (O75884 whole entry, looked up): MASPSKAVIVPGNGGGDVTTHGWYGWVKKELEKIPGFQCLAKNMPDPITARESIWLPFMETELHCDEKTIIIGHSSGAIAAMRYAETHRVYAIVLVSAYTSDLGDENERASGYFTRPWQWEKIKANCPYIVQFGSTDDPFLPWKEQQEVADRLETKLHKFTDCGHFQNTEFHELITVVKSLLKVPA
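System: RBBP9 protein | Quantity: 2.5 µM RBBP9 dispensing solution, before mixing | Reagent: FP-Rh probe, 375 nM dispensing solution | Timing: Enzyme-compound preincubation 30 min, then probe labeling 45 min, 25 °C | Measured by: Fluorescence polarization | Read-out: % inhibition | Replication: One well per compound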
Runt-SMMHC FRET: inhibitors of RUNX1 Runt–CBFb-SMMHC binding, primary screen, biochemical, FRET, Cerulean-Runt, Venus-CBFb-SMMHC, uHTS; Runt-related transcription factor 1 (Homo sapiens) + Core-binding factor subunit beta …; Cerulean-Runt/Venus-CBFb-SMMHC FRET ratio 530/480, 1 h; inhibition, % at 20 µM; actives 0.74% (n = 220,000); AID 1434, 2008;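 active means mean inhibition across duplicate retests at 20 µM reaching about 50%, limit read from the data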;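 further: inhibitors lower the FRET ratio by blocking Runt binding to CBFb-SMMHC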
Runt-CBFb FRET: inhibitors of RUNX1 Runt–CBFb binding, primary screen, biochemical, FRET, Cerulean-Runt, Venus-CBFb, uHTS; Runt-related transcription factor 1 (Homo sapiens) + Core-binding factor subunit beta …; Cerulean-Runt/Venus-CBFb FRET ratio 530/480, 1 h; inhibition, % at 20 µM; actives 0.46% (n = 220,000);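 active means inhibition over about 50% at 20 µM in the single-dose screen, limit read from the data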
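Assay system: Cerulean-Runt domain / Medium: Tris 50 mM pH 7.5, KCl, K2SO4, 0.01% BSA / Timing: protein complex preformed 1 h, compound exposure 1 h, room temperature, dark / Measured by: FRET, excitation 422 nm, emission at 530 and 480 nm / Evaluation: loss of energy transfer signal / Control set: 5 µM unlabeled CBFb as full-inhibition high control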
RanGTP-Imp inh: inhibitors of RanGTP-importin-beta interaction, primary screen, biochemical, FRET, CFP-Ran, YFP-importin-beta, homogeneous; Ran GTPase (GTP-bound) - importin-beta complex; cell-free CFP-Ran/YFP-importin-beta FRET ratio; inhibition, % (test concentration not listed); actives 1.1% (n = 300,000); AID 2216, 2009;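 active means more than half of the replicate wells show a fall in the fluorescence ratio signal beyond about 16%, limit read from the data, passing the limit was not always enough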
Of the large screens only hits and unclear results are named; the others gave an inactive call. This is a sample that favours compounds with a hit; in the whole collection about 2.9% have one here.

Cc1cccc(CN2CCc3c(OCC(=O)N4CCCc5ccccc54)cccc3C2=O)c1	RanGTP-Imp inh 21.9
CCN1CCN(c2nc3ccccn3c(=O)c2C=O)CC1	RanGTP-Imp inh 110.4 (no result: Hck Nef HTS, RBBP9 inhibitor, Runt-SMMHC FRET, Runt-CBFb FRET)
Fc1ccc(Br)cc1C1C=C(c2ccc(Br)s2)Nc2ncnn21 (stereo unspecified)	M18AAP inhibitor 39
Cn1c(=O)c(C(=O)NCCc2ccc(Cl)cc2)c(O)c2ccccc21	none (no result: Hck Nef HTS, RBBP9 inhibitor, Runt-SMMHC FRET, Runt-CBFb FRET)
O=C(c1ccccc1SCc1ccccc1)N1CCCCCC1	none
CCOc1cc(-c2nc3ccccn3c2NCC2CCCO2)ccc1O (stereo unspecified)	M18AAP inhibitor 30.2
Cc1cc(=O)oc(C)c1C(=O)Nc1ccc2nsnc2c1	none
NNc1cc(C(=O)O)ccc1Cl	none
O=c1ccsn1Cc1ccccc1	M18AAP inhibitor 32.7
CCOc1ccc2nc(NCCNC(=S)NCCCN(C)C)c(C#N)cc2c1	Runt-SMMHC FRET 92, RanGTP-Imp inh 93
CCCCNC(=S)NNC(=O)c1c(Cl)c(C)nn1C	none
O=C(CCc1nnc2ccc(N3CCC4(CC3)OCCO4)nn12)Nc1ccc(F)cc1	none (no result: Hck Nef HTS, RBBP9 inhibitor, Runt-SMMHC FRET, Runt-CBFb FRET)
CCOc1cccc(NC(=O)/C(C#N)=C\c2cn(CC(=O)O)c3ccccc23)c1	RanGTP-Imp inh 27.8 (no result: Hck Nef HTS, RBBP9 inhibitor, Runt-SMMHC FRET, Runt-CBFb FRET)
NC(=O)c1ccccc1N/C=C/C(=O)c1ccc(F)cc1	none
O=C(O)CN1C(=O)C2C3CC(C2C1=O)C1C(c2ccc(Cl)cc2)c2sc(=O)[nH]c2SC31 (stereo unspecified)	RanGTP-Imp inh 73.3
CCc1ccc(CN(C)C(=O)CCc2nc3ccccc3n(-c3ccc(OC)cc3)c2=O)cc1	none
O=c1cc(C(F)(F)F)[nH]c2ccc(C(F)(F)F)cc12	none
O=C(O)CCNC1CCCCC1	none
CCN(C(=O)c1cc2c(=O)n3ccccc3nc2s1)C1CCCCC1	none (no result: Hck Nef HTS, RBBP9 inhibitor, Runt-SMMHC FRET, Runt-CBFb FRET)
CCCCNC(=S)NNC(=O)c1c(C)nc2ccccn12	M18AAP inhibitor 38.2
N#CC(C(=O)NCc1ccccc1)c1nc2ccccc2nc1N1CCCC1 (stereo unspecified)	Runt-SMMHC FRET 66.2, RanGTP-Imp inh 35.5
O=C(Nc1ccc2c(c1)oc1ccccc12)c1ccc2c(c1)OCO2	none
c1ccc2c3c([nH]c2c1)-c1[nH]ncc1CC3	none
N#Cc1c(-c2cccs2)cc(-c2cccs2)[nH]c1=O	Hck Nef HTS 109, Runt-SMMHC FRET 80, Runt-CBFb FRET 86, RanGTP-Imp inh 45
Cc1cc(C(=O)O)ccc1-c1ccc(/C=C2\NC(=O)N(Cc3ccc(F)cc3)C2=O)o1	Runt-SMMHC FRET 80, Runt-CBFb FRET 116, RanGTP-Imp inh 65
CC(=O)Oc1ccc2cc(-c3ccccc3)c(=O)oc2c1	Runt-SMMHC FRET 81, RanGTP-Imp inh 81
CCN1CCc2c(sc(NC(=S)NC(=O)c3ccc(Cl)cc3)c2C(N)=O)C1	Runt-SMMHC FRET 60, Runt-CBFb FRET 119, RanGTP-Imp inh 81
COc1cc(NC(=O)c2cc(S(=O)(=O)N3CCCCC3)c[nH]2)cc(OC)c1	none (no result: Hck Nef HTS, RBBP9 inhibitor, Runt-SMMHC FRET, Runt-CBFb FRET)
COc1ccc(CCNC2CC(C)N(C)CC2C)cc1OC (stereo unspecified)	RanGTP-Imp inh 27.5
Cc1ccc(CNC(=O)c2ccc3c(=O)[nH]c4c(C(=O)NCC5CCCO5)sc(=S)n4c3c2)cc1 (stereo unspecified)	Hck Nef HTS 56.6 (no result: Runt-CBFb FRET)
CCn1c(C)nc2cc(C(=O)NNC(=O)Nc3cccc(Cl)c3)ccc21	M18AAP inhibitor 31
CCCCNc1nc2sc3c(c2c(=O)n1-c1cccc(Cl)c1)CCN(C)C3	Runt-SMMHC FRET 126, RanGTP-Imp inh 30
C=CCN1C(=O)C(CC(=O)Nc2ccccc2)N(Cc2ccccn2)C1=S (stereo unspecified)	none
O=c1c(O)c(-c2ccc3c(c2)OCO3)oc2ccccc12	RanGTP-Imp inh 32

Source: PubChem BioAssay (several laboratories)
